Data taken from ChEMBL document CHEMBL4689842, “EUbOPEN Chemogenomics Library wave 1” (2021).

Test system: U2OS
Experiment: Multiplex assay against U2OS
Type: toxicity, cell-based
Conditions: human
How it was run: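 Per cents of healthy-nucleus cells form the tubulin, mitochondrial-mass and membrane-permeability phenotype values. Live cells were stained at seeding with Hoechst33342, BioTracker Green Microtubule Cytoskeleton Dye, MitoTracker Red and Annexin V Alexa Fluor 680. After compound addition they were imaged on a CQ1 microscope at 37°C and 5% CO2, and CellPathfinder machine-learning gating split them into Hoechst high-intensity objects or normal cells, normal cells into healthy, pyknosed or fragmented nuclei, and pyknosed cells into mitotic or apoptotic.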

[1] = 12 h, 1 µM, compound concentration 1 uM, replicate 1
[2] = 12 h, 1 µM, compound concentration 1 uM, replicate 2
[3] = 12 h, 10 µM, compound concentration 10 uM, replicate 1
[4] = 12 h, 10 µM, compound concentration 10 uM, replicate 2
[5] = 24 h, 1 µM, compound concentration 1 uM, replicate 1
[6] = 24 h, 1 µM, compound concentration 1 uM, replicate 2
[7] = 24 h, 10 µM, compound concentration 10 uM, replicate 1
[8] = 24 h, 10 µM, compound concentration 10 uM, replicate 2
[9] = 48 h, 1 µM, compound concentration 1 uM, replicate 1
[10] = 48 h, 1 µM, compound concentration 1 uM, replicate 2
[11] = 48 h, 10 µM, compound concentration 10 uM, replicate 1
[12] = 48 h, 10 µM, compound concentration 10 uM, replicate 2

Structure (SMILES): CCC(=O)O[C@]1(C(=O)SCF)[C@H](C)C[C@H]2[C@@H]3C[C@H](F)C4=CC(=O)C=C[C@]4(C)[C@@]3(F)[C@@H](O)C[C@@]21C [FLUTICASONE PROPIONATE]
- Population Apoptotic (%) [1]: 35%
- Population Fragmented Nuclei (%) [1]: 8%
- Population Healthy Nuclei (%) [1]: 81%
- Population Hoechst High Intensity Objects (%) [1]: 5%
- Population Membrane Permeable-Phenotype (%) [1]: 7%
- Population Mitochondria Different-Phenotype (%) [1]: 7%
- Population Mitotic Cells (%) [1]: 64%
- Population Normal (%) [1]: 94%
- Population Pyknosed Nuclei (%) [1]: 9%
- Population Tubulin-Different-Phenotype (%) [1]: 10%
- Total Cell Count [1]: 182
- Population Apoptotic (%) [2]: 71%
- Population Fragmented Nuclei (%) [2]: 4%
- Population Healthy Nuclei (%) [2]: 78%
- Population Hoechst High Intensity Objects (%) [2]: 12%
- Population Membrane Permeable-Phenotype (%) [2]: 3%
- Population Mitochondria Different-Phenotype (%) [2]: 9%
- Population Mitotic Cells (%) [2]: 28%
- Population Normal (%) [2]: 87%
- Population Pyknosed Nuclei (%) [2]: 16%
- Population Tubulin-Different-Phenotype (%) [2]: 9%
- Total Cell Count [2]: 68
- Population Apoptotic (%) [3]: 53%
- Population Fragmented Nuclei (%) [3]: 14%
- Population Healthy Nuclei (%) [3]: 72%
- Population Hoechst High Intensity Objects (%) [3]: 9%
- Population Membrane Permeable-Phenotype (%) [3]: 22%
- Population Mitochondria Different-Phenotype (%) [3]: 47%
- Population Mitotic Cells (%) [3]: 46%
- Population Normal (%) [3]: 90%
- Population Pyknosed Nuclei (%) [3]: 13%
- Population Tubulin-Different-Phenotype (%) [3]: 48%
- Total Cell Count [3]: 155
- Population Apoptotic (%) [4]: 28%
- Population Fragmented Nuclei (%) [4]: 8%
- Population Healthy Nuclei (%) [4]: 81%
- Population Hoechst High Intensity Objects (%) [4]: 8%
- Population Membrane Permeable-Phenotype (%) [4]: 3%
- Population Mitochondria Different-Phenotype (%) [4]: 37%
- Population Mitotic Cells (%) [4]: 71%
- Population Normal (%) [4]: 92%
- Population Pyknosed Nuclei (%) [4]: 10%
- Population Tubulin-Different-Phenotype (%) [4]: 35%
- Total Cell Count [4]: 48
- Population Apoptotic (%) [5]: 37%
- Population Fragmented Nuclei (%) [5]: 4%
- Population Healthy Nuclei (%) [5]: 86%
- Population Hoechst High Intensity Objects (%) [5]: 3%
- Population Membrane Permeable-Phenotype (%) [5]: 6%
- Population Mitochondria Different-Phenotype (%) [5]: 5%
- Population Mitotic Cells (%) [5]: 62%
- Population Normal (%) [5]: 96%
- Population Pyknosed Nuclei (%) [5]: 8%
- Population Tubulin-Different-Phenotype (%) [5]: 6%
- Total Cell Count [5]: 230
- Population Apoptotic (%) [6]: 16%
- Population Fragmented Nuclei (%) [6]: 3%
- Population Healthy Nuclei (%) [6]: 84%
- Population Hoechst High Intensity Objects (%) [6]: 11%
- Population Membrane Permeable-Phenotype (%) [6]: 11%
- Population Mitochondria Different-Phenotype (%) [6]: 11%
- Population Mitotic Cells (%) [6]: 83%
- Population Normal (%) [6]: 88%
- Population Pyknosed Nuclei (%) [6]: 11%
- Population Tubulin-Different-Phenotype (%) [6]: 20%
- Total Cell Count [6]: 78
- Population Apoptotic (%) [7]: 53%
- Population Fragmented Nuclei (%) [7]: 17%
- Population Healthy Nuclei (%) [7]: 61%
- Population Hoechst High Intensity Objects (%) [7]: 9%
- Population Membrane Permeable-Phenotype (%) [7]: 43%
- Population Mitochondria Different-Phenotype (%) [7]: 24%
- Population Mitotic Cells (%) [7]: 46%
- Population Normal (%) [7]: 90%
- Population Pyknosed Nuclei (%) [7]: 21%
- Population Tubulin-Different-Phenotype (%) [7]: 41%
- Total Cell Count [7]: 189
- Population Apoptotic (%) [8]: 58%
- Population Fragmented Nuclei (%) [8]: 5%
- Population Healthy Nuclei (%) [8]: 78%
- Population Hoechst High Intensity Objects (%) [8]: 8%
- Population Membrane Permeable-Phenotype (%) [8]: 6%
- Population Mitochondria Different-Phenotype (%) [8]: 31%
- Population Mitotic Cells (%) [8]: 41%
- Population Normal (%) [8]: 91%
- Population Pyknosed Nuclei (%) [8]: 16%
- Population Tubulin-Different-Phenotype (%) [8]: 25%
- Total Cell Count [8]: 59
- Population Apoptotic (%) [9]: 53%
- Population Fragmented Nuclei (%) [9]: 4%
- Population Healthy Nuclei (%) [9]: 89%
- Population Hoechst High Intensity Objects (%) [9]: 2%
- Population Membrane Permeable-Phenotype (%) [9]: 5%
- Population Mitochondria Different-Phenotype (%) [9]: 10%
- Population Mitotic Cells (%) [9]: 46%
- Population Normal (%) [9]: 97%
- Population Tubulin-Different-Phenotype (%) [9]: 8%
- Total Cell Count [9]: 304
- Population Apoptotic (%) [10]: 20%
- Population Fragmented Nuclei (%) [10]: 1%
- Population Healthy Nuclei (%) [10]: 93%
- Population Hoechst High Intensity Objects (%) [10]: 8%
- Population Membrane Permeable-Phenotype (%) [10]: 8%
- Population Mitochondria Different-Phenotype (%) [10]: 12%
- Population Mitotic Cells (%) [10]: 80%
- Population Normal (%) [10]: 91%
- Population Pyknosed Nuclei (%) [10]: 5%
- Population Tubulin-Different-Phenotype (%) [10]: 19%
- Total Cell Count [10]: 113
- Population Apoptotic (%) [11]: 72%
- Population Fragmented Nuclei (%) [11]: 13%
- Population Healthy Nuclei (%) [11]: 67%
- Population Hoechst High Intensity Objects (%) [11]: 6%
- Population Membrane Permeable-Phenotype (%) [11]: 42%
- Population Mitochondria Different-Phenotype (%) [11]: 18%
- Population Mitotic Cells (%) [11]: 27%
- Population Normal (%) [11]: 93%
- Population Pyknosed Nuclei (%) [11]: 19%
- Population Tubulin-Different-Phenotype (%) [11]: 38%
- Total Cell Count [11]: 260
- Population Apoptotic (%) [12]: 45%
- Population Fragmented Nuclei (%) [12]: 4%
- Population Healthy Nuclei (%) [12]: 85%
- Population Hoechst High Intensity Objects (%) [12]: 3%
- Population Membrane Permeable-Phenotype (%) [12]: 11%
- Population Mitochondria Different-Phenotype (%) [12]: 14%
- Population Mitotic Cells (%) [12]: 54%
- Population Normal (%) [12]: 96%
- Population Pyknosed Nuclei (%) [12]: 11%
- Population Tubulin-Different-Phenotype (%) [12]: 22%
- Total Cell Count [12]: 101
